Test results published in ChEMBL document CHEMBL4028848, “Discovery of N-{4-[5-(4-Fluorophenyl)-3-methyl-2-methylsulfanyl-3H-imidazol-4-yl]-pyridin-2-yl}-acetamide (CBS-3595), a Dual p38α MAPK/PDE-4 Inhibitor with Activity against TNFα-Related Diseases” (J Med Chem, 2017).
Active and inactive are the calls of the source. No cut-off for these calls is given here.

Columns and labels:
[1] = AUC (0 to t) in fed human at 10 mg, po administered as single dose; format: ADME, organism-based; settings: in vivo
Procedure, shortened: (§1)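 Placebo-controlled, single-blind, randomized, consecutive-dosing study in healthy subjects given single oral doses, with 10 mg also given fasting and fed in a crossover. Plasma parent and active metabolite were measured predose and from 0.25 to 36 h post dose. PK parameters were derived from individual concentration–time profiles and reported as means.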

[2] = Fraction unbound in human plasma; format: ADME, cell-free
Procedure, shortened: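 Plasma protein binding measured in human, Sprague–Dawley rat and Cynomolgus monkey plasma at 1, 10 and 30 μM compound. Reported as unbound fraction (%).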

[3] = molecular target: Mitogen-activated protein kinase 13 (Homo sapiens) (UniProt O15264); assay: Inhibition of p38MAPK delta (unknown origin) at 10 uM relative to control
[4] = molecular target: 3',5'-cyclic-AMP phosphodiesterase 4C (Homo sapiens, UniProt Q08493); assay: Inhibition of human PDE4C1 expressed in sf9 cells
[5] = Half life in fasting human at 10 mg, po administered as single dose; format: ADME, organism-based; settings: in vivo
Procedure, shortened: (§2)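 Oral single-dose PK; plasma concentrations of parent and metabolite measured. Dogs: blood sampled 0.25 to 24 h after dosing. Humans: healthy subjects, placebo-controlled single-blind randomized consecutive dosing, plasma sampled predose and 0.25–36 h post dose. 10 mg also given fasting and fed in crossover. Parameters derived from individual concentration–time profiles.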

[6] = Cmax in fed human at 10 mg, po administered as single dose; format: ADME, organism-based; design: dose 10 mg, route oral; settings: in vivo; procedure, shortened: as §1
[7] = Half life in human at 50 mg, po administered as single dose; format: ADME, organism-based; settings: in vivo; procedure, shortened: as §2
[8] = Tmax in fasting human at 10 mg, po administered as single dose; format: ADME, organism-based; settings: in vivo
Procedure, shortened: (§3)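 Healthy subjects received single oral doses of 10, 20, 30 or 50 mg in a placebo-controlled, single-blind, randomized consecutive-dose study; 10 mg was also given fasting vs fed in a crossover. Plasma drug was sampled pre-dose and from 0.25 to 36 h post-dose. Mean Tmax was taken from individual concentration–time profiles.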

[9] = molecular target: cGMP-specific 3',5'-cyclic phosphodiesterase (Homo sapiens) (UniProt O76074); assay: Inhibition of PDE5 in human U937 cells assessed as [3H]cAMP hydrolysis at 10 uM; format: cell-based
[10] = molecular target: RAF proto-oncogene serine/threonine-protein kinase (Homo sapiens) (UniProt P04049); assay: Inhibition of c-RAF (unknown origin) at 10 uM relative to control
[11] = AUC (0 to infinity) in human at 50 mg, po administered as single dose; format: ADME, organism-based; design: dose 50 mg, time infinity, route oral; settings: in vivo; procedure, shortened: as §1
[12] = Cmax in fasting human at 10 mg, po administered as single dose; format: ADME, organism-based; design: dose 10 mg, route oral; settings: in vivo; procedure, shortened: as §1
[13] = Cmax in human at 50 mg, po administered as single dose; format: ADME, organism-based; design: dose 50 mg, route oral; settings: in vivo
[14] = AUC (0 to infinity) in human at 30 mg, po administered as single dose; format: ADME, organism-based; design: dose 30 mg, time infinity, route oral; settings: in vivo; procedure, shortened: as §1
[15] = AUC (0 to t) in human at 30 mg, po administered as single dose; format: ADME, organism-based; settings: in vivo; procedure, shortened: as §1
[16] = Cmax in human at 10 mg, po administered as single dose; format: ADME, organism-based; design: dose 10 mg, route oral; settings: in vivo; procedure, shortened: as §2
[17] = molecular target: 3',5'-cyclic-AMP phosphodiesterase 4A (Homo sapiens, UniProt P27815); assay: Inhibition of human PDE4A4 expressed in sf9 cells
[18] = molecular target: Mitogen-activated protein kinase 9 (Homo sapiens) (UniProt P45984); assay: Inhibition of JNK2alpha2 (unknown origin) at 10 uM relative to control
Homo sapiens [19] = assay: Toxicity in human assessed as effect on CNS at 50 mg, po administered as single dose; format: organism-based; settings: in vivo
Procedure, shortened: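 Single oral 50 mg dose given to healthy subjects in a placebo-controlled, single-blind, randomized FIH study. Adverse events, vital signs and physical findings were recorded, including CNS effects.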

[20] = molecular target: T1, 3',5'-cyclic-AMP phosphodiesterase 4D (Homo sapiens, UniProt Q08499); assay: Inhibition of human PDE4D2 expressed in sf9 cells
[21] = AUC (0 to t) in human at 50 mg, po administered as single dose; format: ADME, organism-based; settings: in vivo; procedure, shortened: as §1
[22] = Tmax in human at 10 mg, po administered as single dose; format: ADME, organism-based; settings: in vivo; procedure, shortened: as §3
[23] = AUC (0 to infinity) in human at 10 mg, po administered as single dose; format: ADME, organism-based; design: dose 10 mg, time infinity, route oral; settings: in vivo; procedure, shortened: as §1
[24] = AUC (0 to infinity) in fasting human at 10 mg, po administered as single dose; format: ADME, organism-based; design: dose 10 mg, time infinity, route oral; settings: in vivo; procedure, shortened: as §1
[25] = AUC (0 to t) in human at 10 mg, po administered as single dose; format: ADME, organism-based; settings: in vivo; procedure, shortened: as §1
[26] = Cmax in human at 20 mg, po administered as single dose; format: ADME, organism-based; design: dose 20 mg, route oral; settings: in vivo; procedure, shortened: as §2
[27] = Tmax in human at 50 mg, po administered as single dose; format: ADME, organism-based; settings: in vivo; procedure, shortened: as §3
[28] = AUC (0 to t) in human at 20 mg, po administered as single dose; format: ADME, organism-based; settings: in vivo; procedure, shortened: as §1
[29] = molecular target: Mitogen-activated protein kinase 14 (Homo sapiens, UniProt Q16539); assay: Inhibition of P38 MAPKalpha in LPS-stimulated human whole blood assessed as decrease in TNFalpha level
[30] = Half life in human at 30 mg, po administered as single dose; format: ADME, organism-based; settings: in vivo; procedure, shortened: as §2
[31] = Half life in human at 10 mg, po administered as single dose; format: ADME, organism-based; settings: in vivo; procedure, shortened: as §2
[32] = Tmax in human at 20 mg, po administered as single dose; format: ADME, organism-based; settings: in vivo; procedure, shortened: as §3
[33] = AUC (0 to t) in fasting human at 10 mg, po administered as single dose; format: ADME, organism-based; settings: in vivo; procedure, shortened: as §1
[34] = Half life in fed human at 10 mg, po administered as single dose; format: ADME, organism-based; settings: in vivo; procedure, shortened: as §2
[35] = Inhibition of PDE4 in human U937 cells assessed as [3H]cAMP hydrolysis; format: cell-based
[36] = AUC (0 to infinity) in human at 20 mg, po administered as single dose; format: ADME, organism-based; design: dose 20 mg, time infinity, route oral; settings: in vivo; procedure, shortened: as §1
[37] = molecular target: 3',5'-cyclic-AMP phosphodiesterase 4B (Homo sapiens, UniProt Q07343); assay: Inhibition of human PDE4B1 expressed in sf9 cells
[38] = Tmax in human at 30 mg, po administered as single dose; format: ADME, organism-based; settings: in vivo; procedure, shortened: as §3
Homo sapiens [39] = species: Homo sapiens; assay: Inhibition of PDE3 in human U937 cells assessed as [3H]cAMP hydrolysis at 10 uM; format: cell-based
[40] = Tmax in fed human at 10 mg, po administered as single dose; format: ADME, organism-based; settings: in vivo; procedure, shortened: as §3
[41] = molecular target: T1, 3',5'-cyclic-AMP phosphodiesterase 4D; assay: Inhibition of human PDE4D3 expressed in sf9 cells
[42] = Half life in human at 20 mg, po administered as single dose; format: ADME, organism-based; settings: in vivo; procedure, shortened: as §2
[43] = AUC (0 to infinity) in fed human at 10 mg, po administered as single dose; format: ADME, organism-based; design: dose 10 mg, route oral, time infinity; settings: in vivo; procedure, shortened: as §1
[44] = Cmax in human at 30 mg, po administered as single dose; format: ADME, organism-based; design: dose 30 mg, route oral; settings: in vivo; procedure, shortened: as §2

T1 sequence (Q08499 whole entry): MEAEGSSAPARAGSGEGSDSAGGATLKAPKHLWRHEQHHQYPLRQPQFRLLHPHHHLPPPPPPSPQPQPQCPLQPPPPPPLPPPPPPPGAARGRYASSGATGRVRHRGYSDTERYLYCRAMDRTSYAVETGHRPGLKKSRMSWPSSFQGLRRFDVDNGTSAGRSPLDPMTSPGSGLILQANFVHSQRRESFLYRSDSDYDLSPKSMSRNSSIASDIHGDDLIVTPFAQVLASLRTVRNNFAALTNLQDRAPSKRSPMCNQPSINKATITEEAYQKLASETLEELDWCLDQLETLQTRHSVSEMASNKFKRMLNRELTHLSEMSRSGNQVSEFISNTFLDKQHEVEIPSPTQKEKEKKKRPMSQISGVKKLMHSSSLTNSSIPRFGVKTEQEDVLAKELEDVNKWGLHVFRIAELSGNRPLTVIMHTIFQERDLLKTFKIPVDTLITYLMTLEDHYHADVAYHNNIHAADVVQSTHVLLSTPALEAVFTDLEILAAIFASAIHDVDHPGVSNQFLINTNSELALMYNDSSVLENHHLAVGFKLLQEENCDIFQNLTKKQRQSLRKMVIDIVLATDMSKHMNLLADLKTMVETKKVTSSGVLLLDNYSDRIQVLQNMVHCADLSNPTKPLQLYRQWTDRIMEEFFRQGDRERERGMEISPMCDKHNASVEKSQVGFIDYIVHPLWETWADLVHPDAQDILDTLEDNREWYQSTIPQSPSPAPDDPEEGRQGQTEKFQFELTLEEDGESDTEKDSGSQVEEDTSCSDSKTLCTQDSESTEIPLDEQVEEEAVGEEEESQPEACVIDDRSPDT
Sequence of 3',5'-cyclic-AMP phosphodiesterase 4A (P27815 whole entry): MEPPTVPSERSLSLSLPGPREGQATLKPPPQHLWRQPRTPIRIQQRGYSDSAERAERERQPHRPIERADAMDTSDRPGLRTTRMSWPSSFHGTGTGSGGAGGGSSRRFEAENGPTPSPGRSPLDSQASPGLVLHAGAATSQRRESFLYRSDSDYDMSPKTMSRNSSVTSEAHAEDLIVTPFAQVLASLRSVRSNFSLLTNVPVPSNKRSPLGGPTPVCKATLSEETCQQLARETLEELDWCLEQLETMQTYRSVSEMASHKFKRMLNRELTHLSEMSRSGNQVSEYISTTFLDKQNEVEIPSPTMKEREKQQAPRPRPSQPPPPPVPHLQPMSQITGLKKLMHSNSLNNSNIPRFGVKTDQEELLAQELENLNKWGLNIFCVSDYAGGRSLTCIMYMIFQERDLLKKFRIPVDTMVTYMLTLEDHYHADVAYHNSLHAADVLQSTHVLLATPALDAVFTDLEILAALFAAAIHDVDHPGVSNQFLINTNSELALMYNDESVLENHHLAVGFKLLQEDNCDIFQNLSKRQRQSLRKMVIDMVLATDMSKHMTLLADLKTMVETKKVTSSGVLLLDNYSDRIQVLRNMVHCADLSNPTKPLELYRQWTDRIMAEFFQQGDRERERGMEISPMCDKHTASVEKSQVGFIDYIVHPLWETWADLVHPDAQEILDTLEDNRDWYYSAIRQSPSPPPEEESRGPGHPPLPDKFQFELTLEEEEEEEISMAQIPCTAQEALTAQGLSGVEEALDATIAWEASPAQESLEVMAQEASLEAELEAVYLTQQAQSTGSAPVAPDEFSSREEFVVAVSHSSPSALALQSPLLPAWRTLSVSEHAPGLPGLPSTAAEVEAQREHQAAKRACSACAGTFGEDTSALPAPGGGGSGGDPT
Sequence of Mitogen-activated protein kinase 13 (Homo sapiens) (O15264 whole entry): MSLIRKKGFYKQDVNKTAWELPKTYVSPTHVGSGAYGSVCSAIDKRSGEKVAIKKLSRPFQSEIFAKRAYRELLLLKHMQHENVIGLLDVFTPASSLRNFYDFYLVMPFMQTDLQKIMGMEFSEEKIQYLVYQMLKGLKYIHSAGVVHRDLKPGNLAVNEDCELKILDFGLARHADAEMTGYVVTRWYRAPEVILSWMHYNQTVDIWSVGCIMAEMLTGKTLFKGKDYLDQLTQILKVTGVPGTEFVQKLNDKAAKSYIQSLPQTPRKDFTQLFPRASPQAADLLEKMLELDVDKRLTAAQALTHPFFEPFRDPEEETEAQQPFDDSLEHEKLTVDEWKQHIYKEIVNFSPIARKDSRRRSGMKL
Sequence of Mitogen-activated protein kinase 9 (Homo sapiens) (P45984 whole entry, looked up): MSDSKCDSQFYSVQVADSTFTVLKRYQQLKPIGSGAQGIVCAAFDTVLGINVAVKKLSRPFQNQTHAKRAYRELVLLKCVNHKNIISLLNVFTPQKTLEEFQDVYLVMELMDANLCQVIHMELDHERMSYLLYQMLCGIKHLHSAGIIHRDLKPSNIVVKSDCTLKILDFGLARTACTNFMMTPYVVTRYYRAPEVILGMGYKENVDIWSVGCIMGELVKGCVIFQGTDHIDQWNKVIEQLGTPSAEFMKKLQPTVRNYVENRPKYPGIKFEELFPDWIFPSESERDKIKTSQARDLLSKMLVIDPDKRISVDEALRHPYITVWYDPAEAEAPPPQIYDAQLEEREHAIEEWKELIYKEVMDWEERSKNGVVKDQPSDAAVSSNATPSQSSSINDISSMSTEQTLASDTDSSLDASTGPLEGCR
Sequence of 3',5'-cyclic-AMP phosphodiesterase 4C (Q08493 whole entry): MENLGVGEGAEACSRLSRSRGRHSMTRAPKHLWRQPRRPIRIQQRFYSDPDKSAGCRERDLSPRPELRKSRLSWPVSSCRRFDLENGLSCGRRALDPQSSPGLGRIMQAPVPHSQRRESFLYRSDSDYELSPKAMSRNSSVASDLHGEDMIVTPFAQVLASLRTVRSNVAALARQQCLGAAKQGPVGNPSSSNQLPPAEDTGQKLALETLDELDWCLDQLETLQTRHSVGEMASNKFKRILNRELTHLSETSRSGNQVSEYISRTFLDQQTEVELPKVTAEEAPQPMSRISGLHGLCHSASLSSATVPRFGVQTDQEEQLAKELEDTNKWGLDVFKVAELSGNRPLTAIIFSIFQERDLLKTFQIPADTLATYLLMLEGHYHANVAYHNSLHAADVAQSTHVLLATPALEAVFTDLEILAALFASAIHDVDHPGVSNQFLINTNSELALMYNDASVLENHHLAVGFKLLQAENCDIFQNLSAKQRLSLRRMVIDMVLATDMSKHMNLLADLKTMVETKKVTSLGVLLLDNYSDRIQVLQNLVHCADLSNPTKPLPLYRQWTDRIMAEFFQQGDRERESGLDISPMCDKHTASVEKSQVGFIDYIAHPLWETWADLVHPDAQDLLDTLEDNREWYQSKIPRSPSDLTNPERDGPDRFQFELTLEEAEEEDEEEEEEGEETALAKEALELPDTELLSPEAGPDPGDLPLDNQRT
Sequence of Mitogen-activated protein kinase 14 (Q16539 whole entry): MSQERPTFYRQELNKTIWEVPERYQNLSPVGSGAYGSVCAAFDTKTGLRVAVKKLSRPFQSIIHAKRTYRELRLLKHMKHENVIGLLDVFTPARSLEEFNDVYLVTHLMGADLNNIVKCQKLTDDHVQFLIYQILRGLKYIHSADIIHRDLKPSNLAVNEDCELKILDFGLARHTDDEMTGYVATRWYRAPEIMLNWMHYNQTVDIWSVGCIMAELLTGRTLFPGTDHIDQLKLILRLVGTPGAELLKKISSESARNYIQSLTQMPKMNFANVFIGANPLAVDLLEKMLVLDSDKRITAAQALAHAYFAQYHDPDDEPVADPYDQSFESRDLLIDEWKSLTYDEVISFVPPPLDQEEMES
Sequence of 3',5'-cyclic-AMP phosphodiesterase 4B (Q07343 whole entry): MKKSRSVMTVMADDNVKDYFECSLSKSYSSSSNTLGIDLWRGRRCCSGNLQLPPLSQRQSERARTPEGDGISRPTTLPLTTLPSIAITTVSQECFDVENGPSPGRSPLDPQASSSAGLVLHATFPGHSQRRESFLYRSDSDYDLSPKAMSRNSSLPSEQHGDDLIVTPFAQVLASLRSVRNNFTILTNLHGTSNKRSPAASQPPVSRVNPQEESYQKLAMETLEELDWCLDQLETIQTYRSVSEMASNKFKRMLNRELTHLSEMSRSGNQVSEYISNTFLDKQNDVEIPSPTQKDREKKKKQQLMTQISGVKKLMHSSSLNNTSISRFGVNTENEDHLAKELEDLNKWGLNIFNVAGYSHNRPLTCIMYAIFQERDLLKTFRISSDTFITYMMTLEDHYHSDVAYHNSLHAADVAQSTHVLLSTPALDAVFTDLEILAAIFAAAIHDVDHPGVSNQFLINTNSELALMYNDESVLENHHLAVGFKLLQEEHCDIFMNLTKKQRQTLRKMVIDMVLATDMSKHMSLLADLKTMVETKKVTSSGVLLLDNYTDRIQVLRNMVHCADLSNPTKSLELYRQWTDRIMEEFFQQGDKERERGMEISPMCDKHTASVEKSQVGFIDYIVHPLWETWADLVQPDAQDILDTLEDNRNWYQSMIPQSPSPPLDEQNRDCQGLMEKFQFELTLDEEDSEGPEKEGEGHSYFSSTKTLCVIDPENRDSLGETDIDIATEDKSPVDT
Sequence of RAF proto-oncogene serine/threonine-protein kinase (Homo sapiens) (P04049 whole entry): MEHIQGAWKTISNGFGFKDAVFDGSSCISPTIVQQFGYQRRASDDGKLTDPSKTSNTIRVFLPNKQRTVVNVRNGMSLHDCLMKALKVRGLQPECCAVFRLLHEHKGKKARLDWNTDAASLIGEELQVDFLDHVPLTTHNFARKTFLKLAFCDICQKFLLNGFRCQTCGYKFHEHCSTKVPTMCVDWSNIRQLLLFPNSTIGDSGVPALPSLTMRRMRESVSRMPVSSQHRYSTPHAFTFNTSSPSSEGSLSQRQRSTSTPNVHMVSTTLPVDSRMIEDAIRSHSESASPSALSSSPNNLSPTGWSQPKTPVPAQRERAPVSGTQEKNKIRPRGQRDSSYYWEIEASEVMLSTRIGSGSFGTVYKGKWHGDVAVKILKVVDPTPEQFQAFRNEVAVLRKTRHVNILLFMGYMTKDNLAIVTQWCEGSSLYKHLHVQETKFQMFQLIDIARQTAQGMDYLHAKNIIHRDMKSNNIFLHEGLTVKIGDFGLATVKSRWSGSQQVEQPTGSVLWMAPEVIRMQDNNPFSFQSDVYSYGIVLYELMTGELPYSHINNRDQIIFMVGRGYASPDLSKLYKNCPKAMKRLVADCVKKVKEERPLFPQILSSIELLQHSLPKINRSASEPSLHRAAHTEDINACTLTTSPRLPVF

For `Cn1c([S+](C)[O-])nc(-c2ccc(F)cc2)c1-c1ccnc(N)c1` (centres undefined), the AUC(0-t) [1] was 2.6 µM·h, the fraction unbound [2] was 0.5 and the inhibition [3] was “inactive”. The IC50 [4] was > 10 µM, the half-life [5] was 11.3 h and the Cmax [6] was 140 nM. The half-life [7] was 9 h, the Tmax [8] was 6 h and the inhibition [9] was “inactive”. The inhibition [10] was “inactive”, the AUC(0-inf) [11] was 9.4 µM·h and the Cmax [12] was 150 nM. It also gave a Cmax [13] of 600 nM, an AUC(0-inf) [14] of 8.55 µM·h and an AUC(0-t) [15] of 7.37 µM·h. The Cmax [16] was 190 nM, the IC50 [17] was 9.9 µM and the inhibition [18] was “inactive”. The Activity (Homo sapiens [19]) was “Non-Toxic”, the IC50 [20] was 2.4 µM and the AUC(0-t) [21] was 8.73 µM·h. The Tmax [22] was 4.7 h, the AUC(0-inf) [23] was 3.43 µM·h and the AUC(0-inf) [24] was 3.29 µM·h. It also gave an AUC(0-t) [25] of 2.95 µM·h, a Cmax [26] of 360 nM and a Tmax [27] of 5 h. For the same molecule, the AUC(0-t) [28] was 6.38 µM·h, the IC50 [29] was 0.71 µM and the half-life [30] was 11.3 h. The half-life [31] was 9.5 h, the Tmax [32] was 5 h and the AUC(0-t) [33] was 2.82 µM·h. For the same molecule, the half-life [34] was 10.7 h, the IC50 [35] was 2 µM and the AUC(0-inf) [36] was 7.17 µM·h. The IC50 [37] was 3.5 µM, the Tmax [38] was 6 h and the inhibition (Homo sapiens [39]) was “inactive”. It also gave a Tmax [40] of 6.7 h, an IC50 [41] of 0.7 µM and a half-life [42] of 10.9 h. It also gave an AUC(0-inf) [43] of 3.07 µM·h and a Cmax [44] of 420 nM.
